From PubChem BioAssay
Active and inactive are the calls of the source.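 Rule for the calls, unless noted: active = inhibition at or above 50% at 10 µM; inactive = inhibition below 50%.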

How the values were obtained:
[1] = inhibitors of TNFa-induced NFkB p65 translocation, primary screen, imaging, HUVEC, MLSMR starter and 10KST1 sets (AID 438;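 active = inhibition above 20% together with a positive visual image hit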;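 note: compound added about 3h40 before a 20 min TNFalpha stimulation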;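 for inhibition: signal is the nuclear over cytoplasmic p65 intensity ratio per well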); conditions: HUVEC TNFa-induced p65 nuclear translocation; cell count: measured here: nuclei count (cytotoxicity indicator), at 2.08 µM; inhibition: at 2 µM, stronger effect = higher value, 0% TNFa-plus-vehicle, 100% no-TNFa wells
[2] = inhibitors of mutant huntingtin aggregation, primary screen, imaging, exon1htt(103Q)mCFP cells, high-content imaging (AID 483;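 active = visual image review flags a hit and inhibition of aggregation exceeds 20%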;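 note: compound exposure lasted 3 days before fixation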;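 for nuclei count: percent of the per-plate median nuclei count of sample wells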); conditions: exon1htt(103Q)mCFP cell line, aggregate imaging, at 2 µM; inhibition of aggregation: stronger effect = higher value; nuclei count: measured here: cell count, toxicity
[3] = inhibitors of E-selectin induction by TNFa, primary screen, imaging, HUVEC, immunofluorescence, MLSMR starter and 10KST1 sets (AID 487;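 active = visually confirmed hit in the image check and inhibition above 20%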;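 for inhibition: signal is fraction of cell area covered by stained E-selectin grains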;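 for nuclei count: 100% = median nuclei count of all wells on the same plate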); conditions: HUVEC TNFalpha-induced E-selectin immunofluorescence imaging, at 2 µM; inhibition: stronger effect = higher value; nuclei count: measured here: cell number, toxicity
[4] = target: Voltage-gated potassium channel subunit beta-2 (Rattus norvegicus) (UniProt P62483); test: KvBeta enzyme negative modulators, primary screen, biochemical, NADPH fluorescence (AID 622;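 active = fluorescence slope higher than the sample average by over 3 SD, cut at about -0.22 in these data, passing the limit was not always enough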;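 note: slope of raw intensity against log time taken from 70 to 1610 s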); conditions: recombinant KvBeta, 4-cyanobenzaldehyde reduction, at 10 µM, stronger effect = higher value
[5] = target: Voltage-gated potassium channel subunit beta-2 (Rattus norvegicus) (UniProt P62483); test: KvBeta positive modulators, primary screen, biochemical, NADPH fluorescence (AID 623;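 active = NADPH fluorescence slope more negative than the mean of all samples by about 3 SD, 99.7% confidence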;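 note: fluorescence intensity change per second fitted from 20 to 320 s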); conditions: Recombinant KvBeta, NADPH fluorescence decrease slope, 10 min; at 10 µM; stronger effect = lower value
[6] = target: Muscarinic acetylcholine receptor M4 (Homo sapiens) (UniProt P08173); test: compounds altering M4/GIRK thallium flux, either direction, primary screen, M4 allosteric agonist project, cell-based, HEK293 M4/GIRK, BTC-AM (AID 625;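 active = fluorescence slope after compound addition differing from the mean of all tested samples at 99.7% confidence, mostly higher but some lower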;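 note: thallium influx through GIRK channels coupled to M4 in HEK293 cells with BTC-AM dye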); conditions: at 10 µM, actives lie on both sides
How it was run: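 Material: M4/GIRK1/GIRK2 stable HEK293 cell line. Medium: pH 7.3 thallium assay buffer. Dosing: single compound concentration, 10 µM final. Schedule: 1 h dye loading, 2 min kinetic read. Measured by: kinetic fluorescence with BTC-AM dye. Read-out: post-addition slope, 15–24 s, of baseline-normalized fluorescence. Benchmarks: carbachol and DMSO controls.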

[7] = inhibitors of Sendai virus-induced IRF3 signaling, primary screen, TLR/RLR signaling modifier project, cell-based, Sendai virus stimulus, luciferase, 10K MLSCN set (AID 602276); conditions: HEK293 RL24 IRF3 luciferase reporter, at 10 µM, stronger effect = higher value;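 note: firefly luciferase from ISG56 promoter only with Renilla not read in this screen; 0% = Sendai virus plus DMSO and 100% = medium plus DMSO without virus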
[8] = inhibitors of poly I:C-induced TLR3 signaling, primary screen, cell-based, poly I:C stimulus, luciferase, 10K MLSCN set (AID 602277;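 active = inhibition of the reporter signal at or above 50%; inactive = inhibition below 50%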); conditions: HEK293-TLR3 RL24 IRF3 luciferase reporter, at 10 µM, stronger effect = higher value

Voltage-gated potassium channel subunit beta-2 (Rattus norvegicus), sequence (P62483 whole entry, looked up): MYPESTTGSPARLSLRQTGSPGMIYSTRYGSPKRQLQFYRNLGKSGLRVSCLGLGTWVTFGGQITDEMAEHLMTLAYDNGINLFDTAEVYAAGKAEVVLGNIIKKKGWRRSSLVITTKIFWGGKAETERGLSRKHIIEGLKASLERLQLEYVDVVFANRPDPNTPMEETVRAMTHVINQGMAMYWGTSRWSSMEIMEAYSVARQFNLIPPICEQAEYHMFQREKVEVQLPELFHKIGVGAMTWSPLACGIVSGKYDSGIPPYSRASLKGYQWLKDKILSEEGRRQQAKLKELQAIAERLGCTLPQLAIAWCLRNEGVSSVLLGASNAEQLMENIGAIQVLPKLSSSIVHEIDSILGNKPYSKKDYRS
Muscarinic acetylcholine receptor M4 (Homo sapiens), sequence (P08173 whole entry, looked up): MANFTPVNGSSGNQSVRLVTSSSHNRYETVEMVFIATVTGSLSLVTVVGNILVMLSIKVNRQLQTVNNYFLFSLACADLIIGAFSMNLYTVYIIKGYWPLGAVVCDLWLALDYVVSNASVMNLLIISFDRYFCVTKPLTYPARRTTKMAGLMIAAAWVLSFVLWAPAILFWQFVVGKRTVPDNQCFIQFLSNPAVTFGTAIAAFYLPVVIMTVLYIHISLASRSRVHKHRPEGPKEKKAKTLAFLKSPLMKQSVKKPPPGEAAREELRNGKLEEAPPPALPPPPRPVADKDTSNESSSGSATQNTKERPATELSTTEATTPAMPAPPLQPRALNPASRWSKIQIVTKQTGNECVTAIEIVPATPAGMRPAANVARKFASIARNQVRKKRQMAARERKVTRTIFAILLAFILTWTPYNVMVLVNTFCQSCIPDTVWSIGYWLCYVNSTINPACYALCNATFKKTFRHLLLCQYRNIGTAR

Row | Compound | cell count [1] | inhibition [1] | inhibition of aggregation [2] | nuclei count [2] [%] | inhibition [3] | nuclei count [3] [%] | fluorescence slope [4] | NADPH fluorescence slope [5] | fluorescence slope [6] | inhibition [7] | inhibition [8]
1 | COc1cccc(C(=O)Nc2cc(NC(=O)c3ccco3)ccc2OC)c1 | 406 | 10.9% (inactive) | 24.4% (inactive) | 88.1 | 17.3% (inactive) | 98.6 | -0.572 (inactive) | -3.4e-05 (inactive) | 0.00583 (inactive) | 19.4% (inactive) | 4.19% (inactive)
2 | CCOC(=O)c1c(C)oc2ccc(OCC(=O)N(CC)CC)cc12 | 422 | -1.7% (inactive) | -2.3% (inactive) | 95.5 | -63% (inactive) | 104 | -0.449 (inactive) | -1.9e-05 (inactive) | 0.00589 (inactive) | 8.2% (inactive) | 7.27% (inactive)
3 | COc1oc(-c2ccccc2)nc1C(F)(F)F | 353 | 4.1% (inactive) | 0.7% (inactive) | 106 | -15.8% (inactive) | 116 | -0.473 (inactive) | -3.2e-05 (inactive) | 0.00537 (inactive) | 3.7% (inactive) | 12.2% (inactive)
4 | Cc1ccc(-n2c(Cc3cccn3C)nnc2SCC(=O)NCc2ccc3c(c2)OCO3)cc1 | 567 | -12.9% (inactive) | -10.3% (inactive) | 103 | -53.4% (inactive) | 82.3 | -0.419 (inactive) | 2.3e-05 (inactive) | 0.00714 (inactive) | 18.7% (inactive) | 26.7% (inactive)
5 | COc1ccc(OC)c(N2Cc3cc(C)c(C)cc3C2)c1 | 561 | -3.1% (inactive) | 0.2% (inactive) | 79.6 | -8.6% (inactive) | 86.7 | -0.476 (inactive) | -6.9e-05 (inactive) | 0.00388 (inactive) | -3.86% (inactive) | -7.05% (inactive)
6 | CS(=O)(=O)N(CC(=O)NC1CC1)c1cccc(F)c1 | 387 | -2.3% (inactive) | 0.3% (inactive) | 113 | -44.3% (inactive) | 113 | -0.555 (inactive) | -5e-05 (inactive) | 0.00595 (inactive) | 8.69% (inactive) | 14.7% (inactive)
7 | COc1ccc(CC(=O)OCC(=O)NC(=O)NC2CCCCC2)cc1 | 505 | -13.7% (inactive) | -0.9% (inactive) | 80.9 | -5.5% (inactive) | 121 | -0.509 (inactive) | 4.4e-05 (inactive) | 0.00502 (inactive) | 9.64% (inactive) | 15.4% (inactive)
8 | CN=C1CC(C)(C)CC(=O)/C1=C(/O)CCC(=O)NC | 367 | 10.4% (inactive) | 10.3% (inactive) | 104 | 50.5% (inactive) | 90.9 | -0.45 (inactive) | -1.9e-05 (inactive) | 0.00526 (inactive) | 13% (inactive) | 15.4% (inactive)
9 | COc1cc(OC)c(C(=O)Nc2ncn[nH]2)cc1OC | 667 | -1.1% (inactive) | -12% (inactive) | 107 | -95.9% (inactive) | 108 | -0.537 (inactive) | -0.000156 (inactive) | 0.00435 (inactive) | 17.7% (inactive) | 19.5% (inactive)
10 | CCOC(=O)C1CCCN(S(=O)(=O)c2cccs2)C1 (stereo not drawn) | 243 | 11.2% (inactive) | -5.5% (inactive) | 95.8 | -8.8% (inactive) | 95.2 | -0.479 (inactive) | 1.6e-05 (inactive) | 0.00471 (inactive) | -3.56% (inactive) | 4.98% (inactive)
11 | Cc1ccc(C)c(N2C(=O)CN=C2Nc2ccccc2Cl)c1 | 441 | 14.6% (inactive) | 0.8% (inactive) | 96.7 | 18.2% (inactive) | 113 | -0.577 (inactive) | -4.1e-05 (inactive) | 0.00593 (inactive) | 13% (inactive) | 24.3% (inactive)
12 | O=C(NCc1ccco1)C1CCN(S(=O)(=O)N2CCC3(CC2)OCCO3)CC1 | 358 | 5.3% (inactive) | 28.1% (inactive) | 84.3 | 18% (inactive) | 72.6 | -0.317 (inactive) | -3.5e-05 (inactive) | 0.00611 (inactive) | 0.326% (inactive) | 6.88% (inactive)
13 | COCCCNC(=O)C1CCCN(C(=O)Nc2ccc(OC)cc2)C1 (stereo not drawn) | 675 | -14.8% (inactive) | -11.8% (inactive) | 107 | 52.7% (inactive) | 49.2 | -0.315 (inactive) | -5.2e-05 (inactive) | 0.007 (inactive) | 16.2% (inactive) | 4.9% (inactive)
14 | CC(=O)C1=C(O)C(=O)N(Cc2cccnc2)C1c1ccccc1 (stereo not drawn) | 429 | -2% (inactive) | -8.8% (inactive) | 97.7 | -58.9% (inactive) | 115 | -0.537 (inactive) | -2.4e-05 (inactive) | 0.00492 (inactive) | 6.76% (inactive) | 18.6% (inactive)
15 | CCCCOc1ccc(C(=O)Nc2ccc(N3CCN(C(=O)C(C)C)CC3)cc2)cc1 | 825 | -3.3% (inactive) | -19.5% (inactive) | 92.4 | -59.7% (inactive) | 115 | -0.44 (inactive) | -1.7e-05 (inactive) | 0.0053 (inactive) | 13.8% (inactive) | -10.4% (inactive)
16 | COc1cc(S(=O)(=O)N2CCOCC2)ccc1NC(=O)COC(=O)c1ccccn1 | 621 | 11.9% (inactive) | -7.1% (inactive) | 126 | -45.4% (inactive) | 101 | -0.542 (inactive) | -2.5e-05 (inactive) | 0.00554 (inactive) | 11.7% (inactive) | 20.5% (inactive)
17 | CCc1cc2c(NCCC(=O)O)nc(C)nc2s1 | 222 | -13.7% (inactive) | 13.8% (inactive) | 79 | -7.8% (inactive) | 104 | -0.575 (inactive) | -4e-05 (inactive) | 0.00598 (inactive) | 2.05% (inactive) | 15.1% (inactive)
18 | CCC1c2ccc(C)n2CCN1C(=O)Nc1ccccc1OC (stereo not drawn) | 551 | -15.9% (inactive) | 0.1% (inactive) | 112 | -63.1% (inactive) | 116 | -0.402 (inactive) | -6.4e-05 (inactive) | 0.00541 (inactive) | 3.56% (inactive) | 3.42% (inactive)
19 | Nc1nnc(-c2ccccc2)c(-c2ccccc2)n1 | 676 | -2.1% (inactive) | 26.8% (inactive) | 83.9 | -71.1% (inactive) | 111 | -0.522 (inactive) | -3.6e-05 (inactive) | 0.00428 (inactive) | 0.988% (inactive) | 14.6% (inactive)
20 | Cc1occc1-c1nnc(SCC(=O)NCC2CCCO2)n1C (stereo not drawn) | 687 | -0.3% (inactive) | -23% (inactive) | 120 | 40.7% (inactive) | 95 | -0.521 (inactive) | 0.00013 (inactive) | 0.0055 (inactive) | 16.7% (inactive) | 10.3% (inactive)
21 | CCOC(=O)c1c(C)c(C(=O)NCC2CCCO2)c(C)n1C (stereo not drawn) | 267 | -2% (inactive) | -10.1% (inactive) | 94.7 | -8% (inactive) | 74.6 | -0.461 (inactive) | -6e-06 (inactive) | 0.00685 (inactive) | 14.1% (inactive) | 20.9% (inactive)
22 | COC(=O)c1c(N)n(-c2cc(OC)cc(OC)c2)c2nc3ccccc3nc12 | 700 | 9.4% (inactive) | 2.3% (inactive) | 84.9 | 28.6% (inactive) | 80 | -0.0659 (inactive) | -2.3e-05 (inactive) | 0.00491 (inactive) | 2.96% (inactive) | -6.82% (inactive)
23 | O=C(Nc1ccc(Cc2ccncc2)cc1)C1CC1 | 447 | 2.9% (inactive) | -6.1% (inactive) | 100 | -33.5% (inactive) | 118 | -0.605 (inactive) | 2.8e-05 (inactive) | 0.00686 (inactive) | 7.94% (inactive) | 15.6% (inactive)
24 | COc1ccc(C(NC(=O)c2ccco2)c2ccc(OC)c(OC)c2)cc1 (stereo not drawn) | 373 | 27.4% (active) | -4.2% (inactive) | 104 | -24.8% (inactive) | 114 | -0.326 (inactive) | -6.7e-05 (inactive) | 0.00496 (inactive) | 6.11% (inactive) | 18.1% (inactive)
25 | Cc1c2c(nc3nc4ccccc4n13)CC(C)(C)CC2=O | 632 | 8.2% (inactive) | -6.2% (inactive) | 109 | -63.4% (inactive) | 106 | -0.603 (inactive) | -2.5e-05 (inactive) | 0.00409 (inactive) | 16.3% (inactive) | 28.8% (inactive)
26 | O=C(CSc1nnc(-c2cccnc2)o1)OC1CCCCC1 | 695 | -3.9% (inactive) | 22.6% (inactive) | 95.8 | -54.6% (inactive) | 126 | -0.517 (inactive) | 3.9e-05 (inactive) | 0.0051 (inactive) | 15.3% (inactive) | 16.2% (inactive)
27 | CCCC(=O)N1CCN(c2ccc(NC(=O)c3ccc(Br)o3)cc2)CC1 | 232 | 0.6% (inactive) | 7.1% (inactive) | 58.2 | -64.1% (inactive) | 116 | -0.457 (inactive) | 6.7e-06 (inactive) | 0.00487 (inactive) | -9.3% (inactive) | -42.4% (inactive)
28 | COc1ccc(CC(NC(C)=O)C(=O)NC2CCN(c3nc(C)cc(C)c3C#N)CC2)c(OC)c1 (stereo not drawn) | 750 | -7.4% (inactive) | -12.3% (inactive) | 121 | -32.4% (inactive) | 112 | -0.341 (inactive) | -1.7e-05 (inactive) | 0.00702 (inactive) | -9.6% (inactive) | -9.61% (inactive)
